Data taken from ChEMBL document CHEMBL5247578, “Effective synthesis of benzimidazoles-imidazo[1,2-a]pyrazine conjugates: A comparative study of mono-and bis-benzimidazoles for antitumor activity” (Eur J Med Chem, 2019).

What was measured:
Type in all cases: functional
[1] = system: MDA-MB-468; assay: Antiproliferative activity against human MDA-MB-468 cells assessed as cell growth inhibition at 10 uM incubated for 48 hrs by sulforhodamine B assay relative to control
In short: (§1)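 NCI-60 single-dose screen at 10^-5 M. Cells grown in RPMI 1640 with 5% FBS and 2 mM L-glutamine, plated at 5,000–40,000 cells/well, and preincubated 24 h. Drug (DMSO stock) added and incubated 48 h at 37 °C, 5% CO2. Adherent cells fixed with cold TCA, stained with 0.4% SRB in 1% acetic acid, dye solubilized in 10 mM trizma base, A515 read. Percent growth taken against time-zero and untreated control.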

[2] = system: T47D; assay: Antiproliferative activity against human T47D cells assessed as cell growth inhibition at 10 uM incubated for 48 hrs by sulforhodamine B assay relative to control; in short: as §1
[3] = system: Hs-578T; assay: Antiproliferative activity against human Hs-578T cells assessed as cell growth inhibition at 10 uM incubated for 48 hrs by sulforhodamine B assay relative to control; in short: as §1
[4] = system: PC-3; assay: Antiproliferative activity against human PC-3 cells assessed as cell growth inhibition at 10 uM incubated for 48 hrs by sulforhodamine B assay relative to control; in short: as §1
[5] = system: UO-31; assay: Antiproliferative activity against human UO-31 cells assessed as cell growth inhibition at 10 uM incubated for 48 hrs by sulforhodamine B assay relative to control; in short: as §1
[6] = system: SN12C; assay: Antiproliferative activity against human SN12C cells assessed as cell growth inhibition at 10 uM incubated for 48 hrs by sulforhodamine B assay relative to control; in short: as §1
[7] = system: RXF 393; assay: Antiproliferative activity against human RXF 393 cells assessed as cell growth inhibition at 10 uM incubated for 48 hrs by sulforhodamine B assay relative to control; in short: as §1
[8] = system: A498; assay: Antiproliferative activity against human A498 cells assessed as cell growth inhibition at 10 uM incubated for 48 hrs by sulforhodamine B assay relative to control
In short: (§2)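 Single-dose NCI-60 prescreen at 10^-5 M. Cells in RPMI 1640 with 5% FBS and 2 mM L-glutamine, seeded 5,000–40,000 cells/well with 24 h preincubation, then drug exposure for 48 h at 37 °C under 5% CO2. Growth read by SRB staining of TCA-fixed cells at 515 nm against time-zero and untreated controls. Negative growth values denote cell kill.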

[9] = system: NCI/ADR-RES; assay: Antiproliferative activity against human NCI/ADR-RES cells assessed as cell growth inhibition at 10 uM incubated for 48 hrs by sulforhodamine B assay relative to control; in short: as §1
[10] = system: OVCAR-8; assay: Antiproliferative activity against human OVCAR-8 cells assessed as cell growth inhibition at 10 uM incubated for 48 hrs by sulforhodamine B assay relative to control; in short: as §1
[11] = system: IGROV-1; assay: Antiproliferative activity against human IGROV-1 cells assessed as cell growth inhibition at 10 uM incubated for 48 hrs by sulforhodamine B assay relative to control; in short: as §1
[12] = system: UACC-62; assay: Antiproliferative activity against human UACC-62 cells assessed as cell growth inhibition at 10 uM incubated for 48 hrs by sulforhodamine B assay relative to control; in short: as §1
[13] = system: SK-MEL-5; assay: Antiproliferative activity against human SK-MEL-5 cells assessed as cell growth inhibition at 10 uM incubated for 48 hrs by sulforhodamine B assay relative to control; in short: as §1
[14] = system: SK-MEL-2; assay: Antiproliferative activity against human SK-MEL-2 cells assessed as cell growth inhibition at 10 uM incubated for 48 hrs by sulforhodamine B assay relative to control; in short: as §1
[15] = system: MDA-MB-435; assay: Antiproliferative activity against human MDA-MB-435 cells assessed as cell growth inhibition at 10 uM incubated for 48 hrs by sulforhodamine B assay relative to control; in short: as §1
[16] = system: M14; assay: Antiproliferative activity against human M14 cells assessed as cell growth inhibition at 10 uM incubated for 48 hrs by sulforhodamine B assay relative to control; in short: as §1
[17] = system: LOX IMVI; assay: Antiproliferative activity against human LOX IMVI cells assessed as cell growth inhibition at 10 uM incubated for 48 hrs by sulforhodamine B assay relative to control; in short: as §1
[18] = system: U-251; assay: Antiproliferative activity against human U-251 cells assessed as cell growth inhibition at 10 uM incubated for 48 hrs by sulforhodamine B assay relative to control; in short: as §1
[19] = system: SNB-75; assay: Antiproliferative activity against human SNB-75 cells assessed as cell growth inhibition at 10 uM incubated for 48 hrs by sulforhodamine B assay relative to control; in short: as §1
[20] = system: SNB-19; assay: Antiproliferative activity against human SNB-19 cells assessed as cell growth inhibition at 10 uM incubated for 48 hrs by sulforhodamine B assay relative to control; in short: as §1
[21] = system: SF-539; assay: Antiproliferative activity against human SF-539 cells assessed as cell growth inhibition at 10 uM incubated for 48 hrs by sulforhodamine B assay relative to control; in short: as §1
[22] = system: SF-295; assay: Antiproliferative activity against human SF-295 cells assessed as cell growth inhibition at 10 uM incubated for 48 hrs by sulforhodamine B assay relative to control; in short: as §1
[23] = system: SF-268; assay: Antiproliferative activity against human SF-268 cells assessed as cell growth inhibition at 10 uM incubated for 48 hrs by sulforhodamine B assay relative to control; in short: as §1
[24] = system: HT-29; assay: Antiproliferative activity against human HT-29 cells assessed as cell growth inhibition at 10 uM incubated for 48 hrs by sulforhodamine B assay relative to control; in short: as §1
[25] = system: HCT-15; assay: Antiproliferative activity against human HCT-15 cells assessed as cell growth inhibition at 10 uM incubated for 48 hrs by sulforhodamine B assay relative to control
In short: (§3)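 NCI-60 one-dose prescreen at 10^-5 M. Cells grown in RPMI 1640 with 5% FBS and 2 mM glutamine, preincubated 24 h, then exposed 48 h at 37 °C. Adherent lines TCA-fixed, SRB-stained, A515 read. Growth percent relative to time-zero and control; negative values mean cell kill.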

[26] = system: HCT-116; assay: Antiproliferative activity against human HCT-116 cells assessed as cell growth inhibition at 10 uM incubated for 48 hrs by sulforhodamine B assay relative to control; in short: as §3
[27] = system: NCI-H522; assay: Antiproliferative activity against human NCI-H522 cells assessed as cell growth inhibition at 10 uM incubated for 48 hrs by sulforhodamine B assay relative to control; in short: as §1
[28] = system: NCI-H460; assay: Antiproliferative activity against human NCI-H460 cells assessed as cell growth inhibition at 10 uM incubated for 48 hrs by sulforhodamine B assay relative to control; in short: as §1
[29] = system: NCI-H23; assay: Antiproliferative activity against human NCI-H23 cells assessed as cell growth inhibition at 10 uM incubated for 48 hrs by sulforhodamine B assay relative to control; in short: as §1
[30] = system: EKVX; assay: Antiproliferative activity against human EKVX cells assessed as cell growth inhibition at 10 uM incubated for 48 hrs by sulforhodamine B assay relative to control; in short: as §3
[31] = system: A549; assay: Antiproliferative activity against human A549 cells assessed as cell growth inhibition at 10 uM incubated for 48 hrs by sulforhodamine B assay relative to control; in short: as §2
[32] = system: RPMI-8226; assay: Antiproliferative activity against human RPMI-8226 cells assessed as cell growth inhibition at 10 uM incubated for 48 hrs by sulforhodamine B assay relative to control; in short: as §1

Compound | inhibition at 10 µM [2] | inhibition at 10 µM [3] | inhibition at 10 µM [4] | inhibition at 10 µM [5] | inhibition at 10 µM [6] | inhibition at 10 µM [7] | inhibition at 10 µM [9] | inhibition at 10 µM [10] | inhibition at 10 µM [11] | inhibition at 10 µM [12] | inhibition at 10 µM [13] | inhibition at 10 µM [14] | inhibition at 10 µM [15] | inhibition at 10 µM [17] | inhibition at 10 µM [18] | inhibition at 10 µM [19] | inhibition at 10 µM [20] | inhibition at 10 µM [21] | inhibition at 10 µM [22] | inhibition at 10 µM [23] | also measured
c1ccc(-c2cn3ccnc3c(-c3ccc4ncn(C5CCCCC5)c4c3)n2)cc1 | -11.1% | 23.8% | 92% | 55.1% | 28.8% | 45% | 50.5% | 63.9% | 11.9% | 65.7% | 36.5% | 16.5% | 28.7% | 39.6% | 37.3% | 44.4% | 22.9% | 27.8% | 39.8% | 21.7% | inhibition at 10 µM [1]: 54.4%; inhibition at 10 µM [8]: 26.1%; inhibition at 10 µM [16]: 38.2%; inhibition at 10 µM [24]: 48.3%; inhibition at 10 µM [25]: 51.6%; inhibition at 10 µM [26]: 59.5%; inhibition at 10 µM [27]: 58.1%; inhibition at 10 µM [28]: 37.8%; inhibition at 10 µM [29]: 45.3%; inhibition at 10 µM [30]: 24.2%; inhibition at 10 µM [31]: 33.3%; inhibition at 10 µM [32]: 85.7%
CCc1ccc(-c2cn3ccnc3c(-c3ccc4ncn(Cc5ccccc5)c4c3)n2)cc1 | 94.8% | 21.8% | 50.4% | 57.9% | 22.5% | 30.7% | 41.2% | 30.8% | 25% | 24.9% | 47.9% | 14.8% | 50.9% | 50.1% | 46.1% | 29.3% | 20.9% | 21.2% | 51.2% | 30.5% | inhibition at 10 µM [1]: 17.2%; inhibition at 10 µM [16]: 36.4%; inhibition at 10 µM [24]: 68.8%; inhibition at 10 µM [25]: 74.7%; inhibition at 10 µM [26]: 61.2%; inhibition at 10 µM [27]: 45.9%; inhibition at 10 µM [28]: 42%; inhibition at 10 µM [29]: 23%; inhibition at 10 µM [30]: 39.7%; inhibition at 10 µM [31]: 45.4%; inhibition at 10 µM [32]: 55.4%
Clc1ccc(-c2cn3ccnc3c(-c3ccc4ncn(C5CCCCC5)c4c3)n2)cc1 | 27.6% | 6.35% | 24.6% | 36.1% | 13.5% | 6.73% | 11.1% | 3.78% | 7.84% | 30.5% | 12.4% | 10.9% | 36.7% | 14.8% | 11.3% | 31.1% | 15.8% | 6.3% | 14.5% | 4.83% | inhibition at 10 µM [1]: 10.6%; inhibition at 10 µM [16]: 10%; inhibition at 10 µM [24]: 16.4%; inhibition at 10 µM [25]: 15.5%; inhibition at 10 µM [26]: 7.34%; inhibition at 10 µM [27]: 19.8%; inhibition at 10 µM [28]: 4.14%; inhibition at 10 µM [29]: 4.11%; inhibition at 10 µM [30]: 13.1%; inhibition at 10 µM [31]: 11.6%; inhibition at 10 µM [32]: 19%
O=Cc1ccc(-c2cn3ccnc3c(-c3ccc4ncn(Cc5ccccc5)c4c3)n2)cc1 | 98% | 45.5% | 19% | 82.2% | 20.7% | 25% | 37.4% | 44% | 21.3% | 37.1% | 56.5% | 27.8% | 13% | 46.9% | 32% | 21.4% | 14.4% | 31.5% | 23.1% | 27.1% | inhibition at 10 µM [8]: 11.2%; inhibition at 10 µM [16]: 23%; inhibition at 10 µM [24]: 17.5%; inhibition at 10 µM [25]: 49.1%; inhibition at 10 µM [26]: 92.6%; inhibition at 10 µM [27]: 25.2%; inhibition at 10 µM [28]: 37.8%; inhibition at 10 µM [29]: 54.5%; inhibition at 10 µM [30]: 20.9%; inhibition at 10 µM [32]: 82.5%
O=Cc1ccc(-c2cn3ccnc3c(-c3ccc4ncn(C5CCCCC5)c4c3)n2)cc1 | 98% | 45.5% | 19% | 82.2% | 20.7% | 25% | 37.4% | 44% | 21.3% | 37.1% | 56.5% | 27.8% | 13% | 46.9% | 32% | 21.4% | 14.4% | 31.5% | 23.1% | 27.1% | inhibition at 10 µM [8]: 11.2%; inhibition at 10 µM [16]: 23%; inhibition at 10 µM [24]: 17.5%; inhibition at 10 µM [25]: 49.1%; inhibition at 10 µM [26]: 92.6%; inhibition at 10 µM [27]: 25.2%; inhibition at 10 µM [28]: 37.8%; inhibition at 10 µM [29]: 54.5%; inhibition at 10 µM [30]: 20.9%; inhibition at 10 µM [32]: 82.5%
Cc1cccc(-c2cn3ccnc3c(-c3ccc4ncn(Cc5ccccc5)c4c3)n2)c1 | 86% | 8.47% | 24.8% | 41.7% | 4.72% | 2.01% | 12.1% | 11.5% | 9.51% | 2.46% | 10.1% | 6.34% | 0.94% | 14.8% | 19.4% | 21.7% | 2.58% | 7.28% | 14.3% | 7.22% | inhibition at 10 µM [1]: 16.6%; inhibition at 10 µM [8]: 22.1%; inhibition at 10 µM [24]: 42%; inhibition at 10 µM [25]: 35.2%; inhibition at 10 µM [26]: 36.7%; inhibition at 10 µM [27]: 28.4%; inhibition at 10 µM [28]: 10.1%; inhibition at 10 µM [29]: 9.09%; inhibition at 10 µM [30]: 22.3%; inhibition at 10 µM [31]: 14.9%; inhibition at 10 µM [32]: 37.5%
